Consider two molecules from ChEMBL document CHEMBL1157100, “The alkyl-connected 2-amino-6-vinylpurine (AVP) crosslinking agent for improved selectivity to the cytosine base in RNA” (Bioorg Med Chem, 2010).

Common to all, as to assay type: nucleic-acid assay
In assay [1] the test system is Nucleic Acid. The assay is described as follows: Binding affinity to FAM-tagged r-(GAAAYAAGAGGAAAGA)-RNA assessed as crosslinking by PAGE. In outline:
(§1)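 Reactive ODN at 10 µM with 1 µM FAM-labeled target DNA or RNA in 100 mM NaCl, 50 mM MES pH 5 plus RNase OUT, mixed at 0 °C and then incubated at 37 °C. Reactions were stopped at set times with formamide/EDTA/bromophenol blue buffer. Products were resolved on 15% denaturing polyacrylamide gel with 7 M urea, and FAM band intensities were quantified to give crosslinking yield.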

Assay [2] has as its system Nucleic Acid. Put plainly: Binding affinity to FAM-tagged d-(GAAAYAAGAGGAAAGA)-DNA assessed as crosslinking at 10 uM by alkylation method. In outline: as §1
Assay [3] relates to Nucleic Acid. The assay is described as follows: Binding affinity to FAM-tagged r-(GAAAYAAGAGGAAAGA)-RNA assessed as crosslinking at 10 uM by alkylation method. Summed up: as §1
Assay [4] has as its system Nucleic Acid. The assay is described as follows: Binding affinity to FAM-tagged 27 mer RNA hairpin loop assessed as crosslinking at 10 uM by PAGE. Summed up:
as §1

Activity calls are given as the source filed them. The calls are words filed in the database; no cut-off is given here.

Regarding `CSCCc1nc(N)nc2c1ncn2CC[C@H]1C[C@H](OP(=O)(O)OC[C@H]2O[C@@H](n3cc(C)c(=O)[nH]c3=O)C[C@@H]2OP(=O)(O)OC[C@H]2O[C@@H](n3cc(C)c(=O)[nH]c3=O)C[C@@H]2OP(=O)(O)OC[C@H]2O[C@@H](n3ccc(N)nc3=O)[C@H](O)[C@@H]2OP(=O)(O)OC[C@H]2O[C@@H](n3cc(C)c(=O)[nH]c3=O)C[C@@H]2OP(=O)(O)OC[C@H]2O[C@@H](n3ccc(N)nc3=O)[C@H](O)[C@@H]2OP(=O)(O)OC[C@H]2O[C@@H](n3ccc(N)nc3=O)[C@H](O)[C@@H]2OP(=O)(O)OC[C@H]2O[C@@H](n3cc(C)c(=O)[nH]c3=O)C[C@@H]2OP(=O)(O)OC[C@H]2O[C@@H](n3cc(C)c(=O)[nH]c3=O)C[C@@H]2OP(=O)(O)OC[C@H]2O[C@@H](n3cc(C)c(=O)[nH]c3=O)C[C@@H]2OP(=O)(O)OC[C@H]2O[C@@H](n3ccc(N)nc3=O)[C@H](O)[C@@H]2OP(=O)(O)OC[C@H]2O[C@@H](n3cc(C)c(=O)[nH]c3=O)C[C@@H]2OP(=O)(O)O)[C@@H](COP(=O)(O)O[C@H]2C[C@H](n3cc(C)c(=O)[nH]c3=O)O[C@@H]2COP(=O)(O)O[C@H]2C[C@H](n3cc(C)c(=O)[nH]c3=O)O[C@@H]2COP(=O)(O)O[C@H]2C[C@H](n3cc(C)c(=O)[nH]c3=O)O[C@@H]2COP(=O)(O)O[C@H]2[C@@H](O)[C@H](n3ccc(N)nc3=O)O[C@@H]2CO)O1`, the result with Nucleic Acid [1], in the assay with Nucleic Acid [2] and in the assay on Nucleic Acid [3] was Active.

Consider `CSCCc1nc(N)nc2c1ncn2CC[C@H]1C[C@H](OP(=O)(O)OC[C@H]2O[C@@H](n3cc(C)c(=O)[nH]c3=O)C[C@@H]2OP(=O)(O)OC[C@H]2O[C@@H](n3cnc4c(N)ncnc43)[C@H](O)[C@@H]2OP(=O)(O)OC[C@H]2O[C@@H](n3cc(C)c(=O)[nH]c3=O)C[C@@H]2OP(CCC#N)N(C(C)C)C(C)C)[C@@H](COP(=O)(O)O[C@H]2C[C@H](n3cc(C)c(=O)[nH]c3=O)O[C@@H]2COP(=O)(O)O[C@H]2C[C@H](n3cc(C)c(=O)[nH]c3=O)O[C@@H]2COP(=O)(O)O[C@H]2[C@@H](O)[C@H](n3cnc4c(N)ncnc43)O[C@@H]2COP(=O)(O)O[C@H]2[C@@H](O)[C@H](n3cnc4c(N)ncnc43)O[C@@H]2COP(=O)(O)O[C@H]2[C@@H](O)[C@H](n3cnc4c(N)ncnc43)O[C@@H]2COP(=O)(O)O[C@H]2[C@@H](O)[C@H](n3ccc(N)nc3=O)O[C@@H]2COP(=O)(O)O[C@H]2C[C@H](n3cc(C)c(=O)[nH]c3=O)O[C@@H]2COP(=O)(O)O[C@H]2[C@@H](O)[C@H](n3cnc4c(N)ncnc43)O[C@@H]2COP(=O)(O)O[C@H]2[C@@H](O)[C@H](n3cnc4c(=O)[nH]c(N)nc43)O[C@@H]2COP(=O)(O)O[C@H]2C[C@H](n3cc(C)c(=O)[nH]c3=O)O[C@@H]2COP(=O)(O)O[C@H]2[C@@H](O)[C@H](n3ccc(N)nc3=O)O[C@@H]2COP(=O)(O)O[C@H]2[C@@H](O)[C@H](n3cnc4c(N)ncnc43)O[C@@H]2COP(=O)(O)O[C@H]2C[C@H](n3cc(C)c(=O)[nH]c3=O)O[C@@H]2COP(=O)(O)O[C@H]2[C@@H](O)[C@H](n3cnc4c(N)ncnc43)O[C@@H]2COP(=O)(O)O[C@H]2C[C@H](n3cc(C)c(=O)[nH]c3=O)O[C@@H]2CO)O1` (some centres undefined), for which, in the assay with Nucleic Acid [4], the result was Active.
